ChEMBL document CHEMBL1138683 (J Med Chem, 2004)

Experiments:
[1] = test system: Mus musculus; assay: Anti convulsant activity administered intra peritoneally to mouse for subcutaneous metrazol test at 0.5 h with dose of 300 mg/kg; 0/1= No of animals protected /No of animals tested; assay type: functional
[2] = test system: Mus musculus; assay: Anti convulsant activity administered intra peritoneally to mouse for subcutaneous metrazol test at 0.5 hr with dose of 30 mg/kg; 0/1= No of animals protected /No of animals tested; assay type: functional
[3] = test system: Mus musculus; assay: Anti convulsant activity administered intra peritoneally to mouse at maximal electroshock test at 0.5 hr after the drug administered with dose of 100 mg/kg; 0/3= No of animals protected /No of animals tested; assay type: functional
[4] = test system: Mus musculus; assay: Anti convulsant activity administered intra peritoneally to mouse for subcutaneous metrazol test at 4 hr after the drug administered with dose of 30 mg/kg; 0/1= No of animals protected /No of animals tested; assay type: functional; details: route intraperitoneal
[5] = test system: Mus musculus; assay: Anti convulsant activity administered intra peritoneally to mouse for subcutaneous metrazol test at 4 hr with dose of 300 mg/kg; 0/1= No of animals protected /No of animals tested; assay type: functional
[6] = test system: Rattus norvegicus; assay: Anticonvulsant activity after oral administration of 50 mg/kg dose after 1 hr in rats;+means 25% of the animals protected; assay type: functional, organism-based; set-up: dose 50 mg/kg
How it was run: (§1)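 Oral dosing of rats at a single dose, compound dissolved or suspended in 0.5% methylcellulose. Protection in the MES or scMet test checked 15 min, 30 min, 1 h, 2 h and 4 h after dosing. Scored as 25/50/75/100% of animals protected (+ to ++++), – for none.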

[7] = test system: Mus musculus; assay: Anti convulsant activity administered intra peritoneally to mouse for subcutaneous metrazol test at 4 hr after the drug administered with dose of 100 mg/kg; 0/1= No of animals protected /No of animals tested; assay type: functional
[8] = Anti convulsant activity administered intra peritoneally to mouse for toxicity at 4 hr with dose of 30 mg/kg; 0/2= No of animals exhibiting toxicity /No of animals tested; assay type: organism-based; set-up: dose 30 mg/kg; details: in vivo, ip
[9] = test system: Rattus norvegicus; assay: Anticonvulsant activity after oral administration of 50 mg/kg dose after 2 hr in rats; +++ means 75% of the animal is protected; assay type: functional, organism-based; set-up: dose 50 mg/kg; how it was run: as §1
[10] = Anti convulsant activity administered intra peritoneally to mouse for toxicity at 4 hr with dose of 100 mg/kg; 0/4= No of animals exhibiting toxicity /No of animals tested; assay type: organism-based; set-up: dose 100 mg/kg; details: in vivo, ip
[11] = test system: Rattus norvegicus; assay: Anticonvulsant activity after oral administration of 125 mg/kg dose after 30 min in rats;++ means 50% of the animals protected; assay type: functional, organism-based; set-up: dose 125 mg/kg; how it was run: as §1
[12] = test system: Mus musculus; assay: Anti convulsant activity administered intra peritoneally to mouse at maximal electroshock test at 0.5 hr after the drug administered with dose of 300 mg/kg; 1/1= No of animals protected /No of animals tested; assay type: functional
[13] = test system: Rattus norvegicus; assay: Anticonvulsant activity after oral administration of 50 mg/kg dose after 30 min in rats; ++ means 50% of the animal protected; assay type: functional, organism-based; set-up: dose 50 mg/kg
How it was run: (§2)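 Rats dosed orally with compound dissolved or suspended in 0.5% methylcellulose (0.04 mL per 10 g body weight). Anticonvulsant protection (MES or scMet) and toxicity scored at 15 min, 30 min, 1 h, 2 h and 4 h after dosing. Graded in steps of 25% of animals protected or showing toxicity.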

[14] = test system: Mus musculus; assay: Anti convulsant activity administered intra peritoneally to mouse at maximal electroshock test at 4 hr after the drug administered with dose of 300 mg/kg; 1/1= No of animals protected /No of animals tested; assay type: functional
[15] = Anti convulsant activity administered intra peritoneally to mouse for toxicity at 4 hr with dose of 300 mg/kg; 0/2= No of animals exhibiting toxicity /No of animals tested; assay type: organism-based; set-up: dose 300 mg/kg; details: in vivo, ip
[16] = Anti convulsant activity administered intra peritoneally to mouse for toxicity at 0.5 hr with dose of 30 mg/kg; 0/4= No of animals exhibiting toxicity /No of animals tested; assay type: organism-based; set-up: dose 30 mg/kg; details: in vivo, ip
[17] = test system: Mus musculus; assay: Anti convulsant activity administered intra peritoneally to mouse at maximal electroshock test at 4 hr after the drug administered with dose of 30 mg/kg; 0/1= No of animals protected /No of animals tested; assay type: functional
[18] = test system: Mus musculus; assay: Anti convulsant activity administered intra peritoneally to mouse for subcutaneous metrazol test at 0.5 hr with dose of 100 mg/kg; 0/1= No of animals protected /No of animals tested; assay type: functional
[19] = Anti convulsant activity administered intra peritoneally to mouse for toxicity at 0.5 hr with dose of 100 mg/kg; 1/8= No of animals exhibiting toxicity /No of animals tested; assay type: organism-based; set-up: dose 100 mg/kg; details: in vivo, ip
[20] = test system: Mus musculus; assay: Anti convulsant activity administered intra peritoneally to mouse at maximal electroshock test at 4 hr after the drug administered with dose of 100 mg/kg; 0/3= No of animals protected /No of animals tested; assay type: functional
[21] = Anti convulsant activity administered intra peritoneally to mouse for toxicity at 0.5 hr with dose of 300 mg/kg; 4/4= No of animals exhibiting toxicity /No of animals tested; assay type: organism-based; set-up: dose 300 mg/kg; details: in vivo, ip
[22] = test system: Rattus norvegicus; assay: Anticonvulsant activity after oral administration of 50 mg/kg dose after 30 min in rats; +means 25% of animal protected; assay type: functional, organism-based; set-up: dose 50 mg/kg; how it was run: as §2
[23] = Anti convulsant activity administered intra peritoneally to mouse for toxicity at 0.5 hr with dose of 100 mg/kg; 0/8= No of animals exhibiting toxicity /No of animals tested; assay type: organism-based; set-up: dose 100 mg/kg; details: in vivo, ip
[24] = test system: Rattus norvegicus; assay: Anticonvulsant activity after oral administration of 50 mg/kg dose after 2 hr in rats; ++ means 50% of animals protected; assay type: functional, organism-based; set-up: dose 50 mg/kg; how it was run: as §1
[25] = test system: Rattus norvegicus; assay: Anticonvulsant activity after oral administration of 50 mg/kg dose after 4 hr in rats; + means 25% of the animal protected; assay type: functional, organism-based; set-up: dose 50 mg/kg; how it was run: as §2
[26] = Anti convulsant activity administered intra peritoneally to mouse for toxicity at 4 hr with dose of 100 mg/kg; 1/4= No of animals exhibiting toxicity /No of animals tested; assay type: organism-based; set-up: dose 100 mg/kg; details: in vivo, ip
[27] = test system: Mus musculus; assay: Anti convulsant activity administered intra peritoneally to mouse at maximal electroshock test at 0.5 h after the drug administered with dose of 30 mg/kg; 0/1= No of animals protected /No of animals tested; assay type: functional
[28] = test system: Rattus norvegicus; assay: Anticonvulsant activity after oral administration of 50 mg/kg dose after 1 hr in rats; +means25% of animals protected; assay type: functional, organism-based; set-up: dose 50 mg/kg; how it was run: as §1
[29] = test system: Rattus norvegicus; assay: Anticonvulsant activity after oral administration of 50 mg/kg dose after 30 min in rats; + means 25% of animals protected; assay type: functional, organism-based; set-up: dose 50 mg/kg; how it was run: as §1
[30] = test system: Mus musculus; assay: Anti convulsant activity administered intra peritoneally to mouse at maximal electroshock test at 4 hr after the drug administered with dose of 300 mg/kg; 0/1= No of animals protected /No of animals tested; assay type: functional
[31] = test system: Rattus norvegicus; assay: Anticonvulsant activity administered orally to rat at subcutaneous metrazol test; assay type: functional
[32] = test system: Mus musculus; assay: Anticonvulsant activity administered intra peritoneally to mouse at subcutaneous metrazol test; assay type: functional; details: sc
[33] = test system: Rattus norvegicus; assay: Anticonvulsant activity administered orally to rat for protective index of subcutaneous metrazol test; assay type: functional
[34] = test system: Mus musculus; assay: Anticonvulsant activity administered intra peritoneally to mouse for protective index of subcutaneous metrazol test; assay type: functional
[35] = Anti convulsant activity administered intra peritoneally to mouse for toxicity at 0.5 hr with dose of 300 mg/kg; 2/4= No of animals exhibiting toxicity /No of animals tested; assay type: organism-based; set-up: dose 300 mg/kg; details: in vivo, ip
[36] = test system: Rattus norvegicus; assay: Anticonvulsant activity after oral administration of 100 mg/kg dose after 1 hr in rats; + means 25% of the animals protected; assay type: functional, organism-based; set-up: dose 100 mg/kg; how it was run: as §1
[37] = test system: Mus musculus; assay: Anti convulsant activity administered intra peritoneally to mouse at maximal electroshock test at 0.5 h after the drug administered with dose of 300 mg/kg; 0/1= No of animals protected /No of animals tested; assay type: functional

| Structure (SMILES) | Activity [1] | Activity [2] | Activity [3] | Activity [4] | Activity [5] | Activity [7] | Toxicity [8] | Activity [12] | Toxicity [15] | Toxicity [16] | Activity [17] | Activity [18] | Toxicity [19] | Activity [20] | Toxicity [26] | Activity [27] | Activity [30] | further results |
| --- | --- | --- | --- | --- | --- | --- | --- | --- | --- | --- | --- | --- | --- | --- | --- | --- | --- | --- |
| CN(C)C(=O)NC(=O)C1C(C)(C)C1(C)C | 0 | 0 | 0 | 0 | 0 | 0 | 0 | 1 | 0 | 0 | 0 | 0 | 1 | 0 | – | – | – | Activity [6]: 25% of the animals protected; Activity [9]: 25% of the animals protected; Toxicity [10]: 0; Activity [11]: 25% of the animals protected; Activity [13]: 25% of the animals protected; Activity [14]: 1 |
| CC1(C)C(C(=O)NC2CC2)C1(C)C | 0 | 0 | 0 | 0 | 0 | 0 | 0 | 1 | 0 | 0 | 0 | 0 | – | 0 | 1 | 0 | 0 | Toxicity [21]: 4; Activity [22]: 25% of animal protected; Toxicity [23]: 0; Activity [24]: 25% of animal protected; Activity [25]: 25% of animal protected; Activity [28]: 25% of animal protected; Activity [29]: 25% of animal protected |
| CCCC(CCC)C(=O)O [VALPROIC ACID] | – | – | – | – | – | – | – | – | – | – | – | – | – | – | – | – | – | ED50 [31]: 646 mg/kg; ED50 [32]: 220 mg/kg |
| CC1(C)C(C(N)=O)C1(C)C | – | – | – | – | – | – | – | – | – | – | – | – | – | – | – | – | – | Activity [33]: 7.3; Activity [34]: 1.7 |
| CN(CCO)C(=O)C1C(C)(C)C1(C)C | 0 | 0 | 0 | 0 | 0 | 0 | 0 | – | 0 | 0 | 0 | 0 | 1 | 0 | 1 | 0 | 0 | Toxicity [35]: 2; Activity [36]: 25% of the animals protected; Activity [37]: 0 |
